Assay results as given in the RNAGym collection of RNA variant scans (doi:10.1126/science.aae0568).
Fewer inactive variants are shown than the library holds.

B1: tRNA (parent)
chain: GUUCCGUUGGCGUAAUGGUAACGCGUCUCCCUCCUAAGGAGAAGACUGCGGGUUCGAGUCCCGUACGGAACG

Variants of: B1
Test: yeast fitness relative to wild type (ratio to wild type); higher = fitter; tRNA-Arg(CCU), competitive growth, 37 C, YPD
Summary of the method: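 For this measurement, the tRNA-Arg(CCU) gene was varied by chemical synthesis at a 3% per-site mutation rate across 69 sites, and each variant was placed at the native genomic locus in Saccharomyces cerevisiae. The pooled strains went through a 24-hour competition in YPD at 37°C in six parallel replicates, with amplicons from start and end populations read by 100-nucleotide paired-end sequencing. Darwinian fitness relative to wild type followed from the change in each genotype's frequency. Genotypes needed ≥ 100 starting reads, and estimates < 0.5 were set to 0.5.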

| Variant | yeast fitness |
| --- | --- |
| GUUCCGUCGGCGUAAUGGUAACGCCUCUCCCUCCUAAGGAGAAGACUGAGGGUUCGAGUCCCGUACGGAACG | 0.515 |
| GUUCCGUCGGCGUAAUGGUAACGCCUCUCCCUCCUAAAGAGAAGACUGCGGGUUCGAAUUCCGUACGGAACG | ≤ 0.5 |
| GUUCCGUCGGCGUAAUGGUAACGCGUCUCCCUCCUAAAGAGAAGACUGCGGGUUCGAGUCCCGUACGGAACG | 0.885 |
| GUUCCGUCGGCGUAAUGGUAACGCGUCUCCCUCCUAACGAGAAGACUGCGGGUUCGAGUCCCGUACGGAACG | 0.799 |
| GUUCCGUCGGCGUAAUGGUAACGCGUCUCCCUCCUAAGAAGAAGACUGCGGGUUCGAGUCCCGUACGGAACG | 0.874 |
| GUUCCGUCGGCGUAAUGGUAACGCGUCUCCCUCCUAAGCAGAAGACUGCGGGUUCGAGUCCCGUACGGAACG | 0.67 |
| GUUCCGUCGGCGUAAUGGUAACGCGUCUCCCUCCUAAGCAGAAGACCGCGGGUUCGAGCCCCGUACGGAACG | ≤ 0.5 |
| GUUCCGUCGGCGUAAUGGUAACGCGUCUCCCUCCUAAGGAAAAGACUGCGGGUUCGAGUCCCGUACGGAACG | 0.92 |
| GUUCCGUCGGCGUAAUGGUAACGCGUCUCCCUCCUAAGGAGAAAACUAAGGGUUCGAGACCCGUACGGAACG | 0.524 |
| GUUCCGUCGGCGUAAUGGUAACGCGUCUCCCUCCUAAGGAGAAAACUGCGGGCUCGAGUCCCGUACGGAUCG | ≤ 0.5 |
| GUUCCGUCGGCGUAAUGGUAACGCGUCUCCCUCCUAAGGAGAAAACUGCGGGCUAGAGUCCCGUACGGAUCG | ≤ 0.5 |
| GUUCCGUCGGCGUAAUGGUAACGCGUCUCCCUCCUAAGGAGAACACUGCGGGUUCGAGUCCCGUACGGAACG | 0.911 |
| GUUCCGUCGGCGUAAUGGUAACGCGUCUCCCUCCUAAGGAGAACAAUGCGGGUUCGAGUCCCGUACGGAACG | 0.769 |
| GUUCCGUCGGCGUAAUGGUAACGCGUCUCCCUCCUAAGGAGAACACUACGAGUUCGAGUCCCGUACGGAACG | 0.674 |
| GUUCCGUCGGCGUAAUGGUAACGCGUCUCCCUCCUAAGGAGAAGACUCCGGGUUCGAGUCCCGUACGGAACG | 0.843 |
| GUUCCGUCGGCGUAAUGGUAACGCGUCUCCCUCCUAAGGAGAAGACUGCAGGUUCGAGUCCCGUCCGGAACG | 0.603 |
| GUUCCGUCGGCGUAAUGGUAACGCGUCUCCCUCCUAAGGAGAAGACUGCAGGUUCGAGUCCCGUAAGGAACG | ≤ 0.5 |
| GUUCCGUCGGCGUAAUGGUAACGCGUCUCCCUCCUAAGGAGAAGACUGCCGGUUAGAGUACCGUACGGAACG | ≤ 0.5 |
| GUUCCGUCGGCGUAAUGGUAACGCGUCUCCCUCCUAAGGAGAAGACUGCGGAUUCGAGUCCCGUACAGAACG | ≤ 0.5 |
| GUUCCGUCGGCGUAAUGGUAACGCGUCUCCCUCCUAAGGAGAAGACUGCGGCUUCGAGUCCCGUACGGAACG | 0.639 |
| GUUCCGUCGGCGUAAUGGUAACGCGUCUCCCUCCUAAGGAGAAGACUGCGGGUUCAAGUCCCGUACGGAACG | 1.06 |
| GUUCCGUCGGCGUAAUGGUAACGCGUCUCCCUCCUAAGGAGAAGACUGCGGGUUCAAGUCCCGUACGGCACG | 0.836 |
| GUUCCGUCGGCGUAAUGGUAACGCGUCUCCCUCCUAAGGAGAAGACUGCGGGUUCUAGUCCCGUACGGAACG | 0.755 |
| GUUCCGUCGGCGUAAUGGUAACGCGUCUCCCUCCUAAGGAGAAGACUGCGGGUUCGAAUCCCGUACGGAACG | 1.02 |
| GUUCCGUCGGCGUAAUGGUAACGCGUCUCCCUCCUAAGGAGAAGACUGCGGGUUCGACUCCCGUACGGAACG | 0.919 |

| Variant | yeast fitness |
| --- | --- |
| GUUCCGUCGGCGUAAUGGUAACGCGUCUCCCUCCUAAGGAGAAGACUGCGGGUUCGAGUCCCAUACGGAACG | 0.864 |
| GUUCCGUCGGCGUAAUGGUAACGCGUCUCCCUCCUAAGGAGAAGACUGCGGGUUCGAGUCCCGUACUGAACG | 0.862 |
| GUUCCGUCGGCGUAAUGGUAACGCGUCUCCCUCCUAAGGAGAAGACUGCGGGUUCGAGUCCCGUACGCAACG | 0.958 |
| GUUCCGUCGGCGUAAUGGUAACGCGUCUCCCUCCUAAGGAGAAGACUGCGGGUUCGAGUCCCGUACGUAACG | 0.857 |
| GUUCCGUCGGCGUAAUGGUAACGCGUCUCCCUCCUAAGGAGAAGACUGCGGGUUCGAGUCCCGUACGUCACG | ≤ 0.5 |
| GUUCCGUCGGCGAAAUGGUAACGCGUCUCCCUCCUAAGGAGAAGACUGCGGGUUCGAGUCCCGUACGGAACG | 0.809 |
| GUUCCGUCGGCGAAAUGGUAACGUGUCUGCCUACUAAGGAGAAGACAGCGGGUUUGAGUCCCGUCCGGAACG | 0.787 |
| GUUCCGUCGGCGAAAUGGUAACGCGUCUCCCUCCUAAGGAGAAGACUGCGAGUUCGAGUCCCGUACGGAACG | 0.53 |
| GUUCCGUCGGCGAAAUGGUAACGCGUCUCCCUCCUAAGGAGAAGACUGCGGGUUCGAGUCCCGUACUGAACG | 0.626 |
| GUUCCGUCGGCGCCAUGGUAACGCGUCUCUCUCCUAAGGAGGAGACUGCCGGUUUGAGUCCCGUACGGAACG | 0.671 |
| GUUCCGUCGGCGCAAUGGUAACGCGUAUCCCUCCUAAGGAGAAGACUGCGGGUUCGAGUCCCGUACGGAACG | 0.574 |
| GUUCCGUCGGCGGAAUGGUAACGCGUCUCCCUCCUAAGGAGAAGACUGCGGGUUCGAGUCCCGUACGGAACG | 0.841 |
| GUUCCGUCGGCGGAAUGGUAAUGCGUCUCCCUCCUAAGGAGAAGACUGAGGGUUCGAGUCCCGUACGGCACG | ≤ 0.5 |
| GUUCCGUCGGCGUAAAGGUAACGCGUCUCCCUCCUAAGGAGAAGACUGCGGGUUCGAGUCCCGUACGGAACG | 0.934 |
| GUUCCGUCGGCGUAAAGGUAACGCGUCUCCCUGCUAAGGACAAGACUGCGGGUUCCAAUCCCCUUCGGAACG | ≤ 0.5 |
| GUUCCGUCGGCGUAAAGGAAAUGCGUCUCCCUCCUAAGGAGAAGACUGCGGGUUCGAGUCCCGUACGGAACG | 0.536 |
| GUUCCGUCGGCGUAACGGUUACGCGUCUCUCUCCUAAGCAGAAGGCUGCGGGUUCGAGUCCCGUACGGCACG | ≤ 0.5 |
| GUUCCGUCGGCGUAACGGUAACGCGUCUCCCUCCUAAGGAGAAGACUGCGGGUUCGAGUCCCGUACGGAUCG | 0.577 |
| GUUCCGUCGGCGUAACGGUAACGUGUCUCCCUCCUAAGGAGAAGACAGCGGGUUUGAGUCCCGUACGGAACG | ≤ 0.5 |
| GUUCCGUCGGCGUAACGGUAACGCGUCUGCCUCCUAAGGAGAAGACUGCGGGUUCGAGUCCCGUACGGAACG | ≤ 0.5 |
| GUUCCGUCGGCGUAACGGUAACGCGUCUCCCUUCUAAGGAGAUGACUGGCGGUUCGAGUCUCGUAUGGAACG | ≤ 0.5 |
| GUUCCGUCGGCGUAACGGUAACGCCUCUCCCUCCUAAGGAGAAGACAGCGGGUUCGAGUCCCGUGCGGAACG | ≤ 0.5 |
| GUUCCGUCGGCGUAACGGUAACGCGUCUCCCUCCUAAGGAGAAGACUGCGGGUUCGAGUCCCGUACUGAACG | 0.576 |
| GUUCCGUCGGCGUAACGGUAACGCGUCUCCCUCCUAAGGAGAAGACUGCGGGGUCCAGUACCGUACGGAACG | ≤ 0.5 |
| GUUCCGUCGGCGUAACGGUAACGCGUCUCCCUCCUAAGGAGAAGACUGCGGGUUCGAGACCCGUACGGAACG | ≤ 0.5 |

| Variant | yeast fitness |
| --- | --- |
| GUUCCGUCGGCGUAAGGGUAACGCAUCUCCCUCCUAAGGAGAAGACUGCGGGUUCGAGUCCCGUACGGAGCG | ≤ 0.5 |
| GUUCCGUCGGCGUAAGGGUAACGCGUCUCCCUCCUAAGGACAAGACUGCGGGUUCGAGUCCCGUACGGAACG | ≤ 0.5 |
| GUUCCGUCGGCGUAAUGGAAACGCGUCUCCCUCCUAAGGAGAAGACUGCGGGUUCGAGUCCCGUACGGAACG | 0.923 |
| GUUCCGUCGGCGUAAUGGAAACGCGUCUCCCUCCUAGGGAGAAGACUGCGGGUUCGAGUCCCGUACGGAACG | 0.559 |
| GUUCCGUCGGCGUAAUGGAAACGCGUCUCCCUCCUAAGGCGAACACUCCGGGUUCGAGUCCCGUACGGAACG | ≤ 0.5 |
| GUUCCGUCGGCGUAAUGGAAAGGUGUCUCCCUGCUAAGGAGAAGACUGCGGGUUCGAGUCCCGUACGGAACG | ≤ 0.5 |
| GUUCCGUCGGCGUAAUGGAAACGUGUCUCCCUCCUAAAGAGAAGACUGCGGGUCCGAGUCCCGUAAGGAACG | ≤ 0.5 |
| GUUCCGUCGGCGUAAUGGCAACGCGUCUCCCUCCUAAGGAGAAGACUGCGGGUUCGUGUCCCGUACGGAACG | ≤ 0.5 |
| GUUCCGUCGGCGUAAUGGCAACGCGUCUCCCUCCUAAGGAGAAGACUGCGGGUUGGAGUCCCGUACGGAACG | ≤ 0.5 |
| GUUCCGUCGGCGUAAUGGCAACGCGUCUCCCUCCUAAGGAGAAGACUGCGGGUUUGAGUCCCGUACGGAACG | ≤ 0.5 |
| GUUCCGUCGGCGUAAUGGCAACGCGUCUCCCUCCUAAGGAGAAGACUGCGGGUACGAGUCCCGUACGGAACG | 0.542 |
| GUUCCGUCGGCGUAAUGGUAACGCGACUCCCUCCUAAGGUGAAGACUGCGGGUUCGAGUCCCGUACGGAACG | 0.613 |
| GUUCCGUCGGCGUAAUGGUAACGCGACUCCCUCCUAAGGAGAAGACUGCGGGUUCGAGUCACGUUCGGAACG | ≤ 0.5 |
| GUUCCGUCGGCGUAAUGGUAACGCGCCUCCCUCCUAAGGAGAAGACUGCGGGUUCGAGUCCCGUACGGAACG | 0.837 |
| GUUCCGUCGGCGUAAUGGUAACGCGGCUCCCUCCUAAGGAGAAGACUGCGGGUUCGAGUCCCGUACGGAACG | 0.959 |
| GUUCCGUCGGCGUAAUGGUAACGCGGCUCCCUGCUACGGAGAAGACUGCGGGUACGAGUCCCGUACGGAACG | ≤ 0.5 |
| GUUCCGUCGGCGUAAUGGUAACGCGUCAGCCUCCUAAGGAGAAGACUGCGGGUUCGCGUCCCGUACAGAACG | ≤ 0.5 |
| GUUCCGUCGGCGUAAUGGUAACGCGUCACCCUCCUAAGGAGAAGAGUGCGGGUUAGAGUCCCGUACGGAACG | 0.731 |
| GUUCCGUCGGCGUAAUGGUAACGCGUCCCCCUCCUAAGGAGAAGACUGCGGGUUCGAGUCCCGUACGGAACG | 0.834 |
| GUUCCGUCGGCGUAAUGGUAACGCGUCUCCCACCUAAGGAGAAGACUGCGGGUUCGAGUCCCGUACGGAACG | 0.755 |
| GUUCCGUCGGCGUAAUGGUAACGCGUCUCCCACCUAAGGUCAAGAAUGCGGAUUCGAGUCCCGUACGGAACG | ≤ 0.5 |
| GUUCCGUCGGCGUAAUGGUAACGCGUCUCCCACCUAAGGAGAAGACAGCGGGUUCCAGUCCCGUACGGAACG | 0.944 |
| GUUCCGUCGGCGUAAUGGUAACGCGUCUCCCCCCUAAGGAGAAGAAUGCGGGUUAGAGUCCCGUACGGAACG | 0.625 |
| GUUCCGUCGGCGUAAUGGUAACGCGUCUCCCCCCUAAGGAGAAAACUGCGGGUUCGAGUCCCGUACGGUACG | 0.724 |
| GUUCCGUCGGCGUAAUGGUAACGCGUCUCCCCCCUAAGGAGAAGACUACGGGUUCGAGUCCCGUACGGAACG | 0.591 |
